According to ChEMBL document CHEMBL5303300, “EUbOPEN Chemogenomics Library - Multiplex” (2023):
Where “and” joins values, the source holds several entries; their conditions need not be identical. Identical values can stand only once.

System: Fibroblast
Assay: Multiplex assay against human fibroblast
Format: toxicity, cell-based
Conditions: number of replicates 2
Method in brief: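 Live cells were stained at seeding with Hoechst33342, BioTracker Green Microtubule Cytoskeleton Dye, MitoTracker Red and Annexin V Alexa Fluor 680, then imaged on a CQ1 microscope at 37°C and 5% CO2 after compound addition. CellPathfinder machine-learning gating split cells into Hoechst high-intensity objects or normal cells. Normal cells were split into healthy, pyknosed or fragmented nuclei, and pyknosed cells into mitotic or apoptotic. Tubulin, mitochondrial-mass and membrane-permeability phenotypes are per cents of healthy-nucleus cells.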

[1] = 12 h, 1 µM, compound concentration 1 uM
[2] = 12 h, 10 µM, compound concentration 10 uM
[3] = 24 h, 1 µM, compound concentration 1 uM
[4] = 24 h, 10 µM, compound concentration 10 uM
[5] = 48 h, 1 µM, compound concentration 1 uM
[6] = 48 h, 10 µM, compound concentration 10 uM

Cl.Clc1ccc2nsnc2c1NC1=NCCN1 [TIZANIDINE HYDROCHLORIDE]
Population Apoptotic (%) [1]: 50% and 48% | Population Fragmented Nuclei (%) [1]: 10% | Population Healthy Nuclei (%) [1]: 62% | Population Hoechst High Intensity Objects (%) [1]: 0% | Population Membrane Permeable-Phenotype (%) [1]: 4% and 7% | Population Mitochondria Different-Phenotype (%) [1]: 0% | Population Mitotic Cells (%) [1]: 49% and 51% | Population Normal (%) [1]: 100% | Population Pyknosed Nuclei (%) [1]: 26% and 27% | Population Tubulin-Different-Phenotype (%) [1]: 10% and 5% | Total Cell Count [1]: 192 and 172 | Population Apoptotic (%) [2]: 36% | Population Fragmented Nuclei (%) [2]: 16% and 15% | Population Healthy Nuclei (%) [2]: 68% and 70% | Population Hoechst High Intensity Objects (%) [2]: 0% | Population Membrane Permeable-Phenotype (%) [2]: 5% and 3% | Population Mitochondria Different-Phenotype (%) [2]: 3% and 1% | Population Mitotic Cells (%) [2]: 63% | Population Normal (%) [2]: 100% | Population Pyknosed Nuclei (%) [2]: 15% and 13% | Population Tubulin-Different-Phenotype (%) [2]: 14% and 8% | Total Cell Count [2]: 194 and 264 | Population Apoptotic (%) [3]: 67% and 56% | Population Fragmented Nuclei (%) [3]: 9% and 13% | Population Healthy Nuclei (%) [3]: 60% and 57% | Population Hoechst High Intensity Objects (%) [3]: 0% | Population Membrane Permeable-Phenotype (%) [3]: 6% | Population Mitochondria Different-Phenotype (%) [3]: 1% and 0% | Population Mitotic Cells (%) [3]: 32% and 44% | Population Normal (%) [3]: 100% | Population Pyknosed Nuclei (%) [3]: 29% and 28% | Population Tubulin-Different-Phenotype (%) [3]: 14% and 8% | Total Cell Count [3]: 176 and 173 | Population Apoptotic (%) [4]: 71% and 45% | Population Fragmented Nuclei (%) [4]: 12% and 14% | Population Healthy Nuclei (%) [4]: 71% and 72% | Population Hoechst High Intensity Objects (%) [4]: 0% | Population Membrane Permeable-Phenotype (%) [4]: 6% and 4% | Population Mitochondria Different-Phenotype (%) [4]: 3% and 1% | Population Mitotic Cells (%) [4]: 28% and 54% | Population Normal (%) [4]: 100% and 99% | Population Pyknosed Nuclei (%) [4]: 15% and 12% | Population Tubulin-Different-Phenotype (%) [4]: 12% and 8% | Total Cell Count [4]: 182 and 271 | Population Apoptotic (%) [5]: 68% and 59% | Population Fragmented Nuclei (%) [5]: 11% and 15% | Population Healthy Nuclei (%) [5]: 71% and 63% | Population Hoechst High Intensity Objects (%) [5]: 0% | Population Membrane Permeable-Phenotype (%) [5]: 6% and 11% | Population Mitochondria Different-Phenotype (%) [5]: 0% | Population Mitotic Cells (%) [5]: 31% and 40% | Population Normal (%) [5]: 100% and 99% | Population Pyknosed Nuclei (%) [5]: 17% and 20% | Population Tubulin-Different-Phenotype (%) [5]: 12% and 3% | Total Cell Count [5]: 186 and 203 | Population Apoptotic (%) [6]: 72% and 60% | Population Fragmented Nuclei (%) [6]: 13% and 12% | Population Healthy Nuclei (%) [6]: 70% and 78% | Population Hoechst High Intensity Objects (%) [6]: 0% | Population Membrane Permeable-Phenotype (%) [6]: 5% and 2% | Population Mitochondria Different-Phenotype (%) [6]: 0% | Population Mitotic Cells (%) [6]: 27% and 39% | Population Normal (%) [6]: 100% and 99% | Population Pyknosed Nuclei (%) [6]: 15% and 8% | Population Tubulin-Different-Phenotype (%) [6]: 8% and 2% | Total Cell Count [6]: 193 and 260

CNS(=O)(=O)c1ccc(N(C)C)c(Nc2ncnc3cc(OC)c(OC)cc23)c1
Population Apoptotic (%) [1]: 40% and 34% | Population Fragmented Nuclei (%) [1]: 11% and 10% | Population Healthy Nuclei (%) [1]: 55% and 63% | Population Hoechst High Intensity Objects (%) [1]: 0% | Population Membrane Permeable-Phenotype (%) [1]: 4% and 6% | Population Mitochondria Different-Phenotype (%) [1]: 0% | Population Mitotic Cells (%) [1]: 60% and 65% | Population Normal (%) [1]: 100% | Population Pyknosed Nuclei (%) [1]: 33% and 26% | Population Tubulin-Different-Phenotype (%) [1]: 9% and 6% | Total Cell Count [1]: 136 and 169 | Population Apoptotic (%) [2]: 41% and 28% | Population Fragmented Nuclei (%) [2]: 13% and 8% | Population Healthy Nuclei (%) [2]: 61% and 67% | Population Hoechst High Intensity Objects (%) [2]: 0% | Population Membrane Permeable-Phenotype (%) [2]: 4% and 6% | Population Mitochondria Different-Phenotype (%) [2]: 1% | Population Mitotic Cells (%) [2]: 58% and 71% | Population Normal (%) [2]: 99% and 100% | Population Pyknosed Nuclei (%) [2]: 24% and 23% | Population Tubulin-Different-Phenotype (%) [2]: 22% and 16% | Total Cell Count [2]: 206 and 246 | Population Apoptotic (%) [3]: 37% and 46% | Population Fragmented Nuclei (%) [3]: 11% and 13% | Population Healthy Nuclei (%) [3]: 54% and 60% | Population Hoechst High Intensity Objects (%) [3]: 0% | Population Membrane Permeable-Phenotype (%) [3]: 2% and 8% | Population Mitochondria Different-Phenotype (%) [3]: 0% and 2% | Population Mitotic Cells (%) [3]: 62% and 53% | Population Normal (%) [3]: 99% | Population Pyknosed Nuclei (%) [3]: 33% and 25% | Population Tubulin-Different-Phenotype (%) [3]: 8% and 10% | Total Cell Count [3]: 136 and 162 | Population Apoptotic (%) [4]: 56% and 43% | Population Fragmented Nuclei (%) [4]: 11% and 10% | Population Healthy Nuclei (%) [4]: 66% and 71% | Population Hoechst High Intensity Objects (%) [4]: 0% | Population Membrane Permeable-Phenotype (%) [4]: 7% and 2% | Population Mitochondria Different-Phenotype (%) [4]: 2% | Population Mitotic Cells (%) [4]: 43% and 56% | Population Normal (%) [4]: 100% and 99% | Population Pyknosed Nuclei (%) [4]: 22% and 17% | Population Tubulin-Different-Phenotype (%) [4]: 20% and 12% | Total Cell Count [4]: 207 and 220 | Population Apoptotic (%) [5]: 53% and 68% | Population Fragmented Nuclei (%) [5]: 20% and 18% | Population Healthy Nuclei (%) [5]: 59% and 65% | Population Hoechst High Intensity Objects (%) [5]: 0% | Population Membrane Permeable-Phenotype (%) [5]: 10% and 7% | Population Mitochondria Different-Phenotype (%) [5]: 1% | Population Mitotic Cells (%) [5]: 46% and 31% | Population Normal (%) [5]: 99% and 100% | Population Pyknosed Nuclei (%) [5]: 19% and 15% | Population Tubulin-Different-Phenotype (%) [5]: 15% and 8% | Total Cell Count [5]: 154 and 185 | Population Apoptotic (%) [6]: 62% and 75% | Population Fragmented Nuclei (%) [6]: 17% and 14% | Population Healthy Nuclei (%) [6]: 68% and 78% | Population Hoechst High Intensity Objects (%) [6]: 0% | Population Membrane Permeable-Phenotype (%) [6]: 6% and 3% | Population Mitochondria Different-Phenotype (%) [6]: 2% and 3% | Population Mitotic Cells (%) [6]: 37% and 25% | Population Normal (%) [6]: 99% and 100% | Population Pyknosed Nuclei (%) [6]: 14% and 7% | Population Tubulin-Different-Phenotype (%) [6]: 12% and 11% | Total Cell Count [6]: 193 and 207
